Screening results deposited in PubChem BioAssay by several laboratories.
Compounds with a hit are over-represented: about 1.9% of the library has one in this group of screens.
p-CIP stab down: p/CIP-EGFP fusion destabilizers, primary screen, fluorescence, F442A cells. 290,000 tested, 0.01% active. AID 1984, 2009. Q05BA5. decrease of EGFP signal, % at 10 µM. 16 h;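 active = EGFP signal decrease of at least 30% at 10 µM or well 3 SD below plate mean, unless failing retest; inactive = the rest, including hits failing retest or dose response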
DNA FID counter: compounds displacing fluorescent DNA intercalator, primary screen, artefact control for HCV NS3 helicase inhibitor project, biochemical, FID fluorescence | DNA fluorescent intercalator displacement | inhibition, % at 7.9 µM | 290,000 tested, 0.17% active | AID 1845, 2009; in the data active = inhibition above about 37%;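 also: 0% = vehicle and 100% = reference compound; higher means more ethidium bromide displaced from hairpin DNA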
NS3 helicase inh: inhibitors of HCV NS3 helicase, primary screen, biochemical, Cy5 molecular beacon fluorescence; inhibition, % at 10.9 µM; Hepatitis C virus NS3 helicase; 290,000 tested, 0.56% active; NS3 helicase DNA unwinding;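 active = inhibition above the mean of all tested compounds plus 3 SD, set per campaign, cut at about 35% in these data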;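 also: 0% = DMSO wells and 100% = thioflavine S control wells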
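Measured by: Cy5 fluorescence, 0 and 60 min reads / Assay system: NS3 helicase fragment of HCV / Control set: low DMSO, high thioflavine S at 110 µM / Times: 1 h reaction at 25 °C, ATP-initiated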
GPR7 antagonist: GPR7 receptor antagonists, primary screen, cell-based, fluorescence, single concentration. inhibition, % at 4.4 µM. GPR7-expressing cells, fluorescence antagonist assay. Neuropeptides B/W receptor type 1 (Homo sapiens), P48145. 290,000 tested, 1.1% active. AID 1861, 2009; in the data active = inhibition above about 16%, passing the limit was not always enough;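 also: cells stimulated with the agonist NPW; 0% = agonist with vehicle and 100% = vehicle without agonist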
core dimer inh: inhibitors of HCV core protein dimerization, primary screen, biochemical, TR-FRET, high-throughput | 300,000 tested, 0.33% active | inhibition, % at 5 µM | AID 1899, 2009 | TR-FRET GST/Flag-core106 dimerization, 1536-well;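 active = inhibition above the mean of all tested compounds plus 3 SD, set per screening campaign, cut at about 45% in these data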
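System – GST-tagged and Flag-tagged HCV core protein residues 1-106 · Repeats – one well for each compound · Technique – TR-FRET 671 and 617 nm emission · Doses – one concentration, 5 µM, in 0.5% DMSO · Times – 4 h, 22.5 °C incubation · Also added – Eu donor and XL665 acceptor anti-tag antibodies · Measure – percent inhibition of core106 dimerization signal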
GPR7 antag cf: GPR7 receptor antagonists, confirmation, cell-based, fluorescence, single concentration; GPR7-expressing cells, calcium fluorescence antagonist mode; inhibition, % at 4.4 µM; shares compounds with GPR7 antagonist; 2,400 tested, 52% active; in the data active = inhibition above about 24%;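 also: stimulated with the GPR7 agonist NPW; 0% = agonist plus vehicle and 100% = vehicle alone without agonist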
MCHR1 antagonist: MCHR1 antagonists in cells, counter-screen for GPR7 antagonist project, cell-based, fluorescence, human. shares compounds with GPR7 antagonist. MCHR1-expressing cells, fluorescence antagonist assay. inhibition, % at 4.4 µM. 2,400 tested, 62% active. AID 2148, 2009; in the data active = inhibition above about 22%;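 also: 0% = vehicle with agonist and 100% = vehicle without agonist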
* marks the source's active call; other numbers are inactive results; x = no result given.

SMILES | p-CIP stab down | DNA FID counter | NS3 helicase inh | GPR7 antagonist | core dimer inh | GPR7 antag cf | MCHR1 antagonist
Cc1cc(C)c(OCC(=O)Nc2ccccc2N2CCOCC2)c(C)c1 | -18 | -24 | -13 | 26* | 4 | 59* | 70*
O=S(=O)(c1cnc(Cl)c(Cl)c1)N1CCCc2ccccc21 | -11 | -4 | 5 | 30* | 2 | 61* | 52*
Clc1ccc(CNCC2CCCO2)cc1 (configuration not stated) | -1 | 0 | 7 | -14 | x | x | x
O=C(Nc1ccc(NS(=O)(=O)c2ccccc2)cc1)c1ccc(Cl)cc1 | -9 | -3 | 0 | -5 | 0 | x | x
CCNS(=O)(=O)c1ccc(CCC(=O)N2CCc3ccccc3C2)cc1 | -8 | -21 | -6 | -17 | -12 | x | x
COC(=O)[C@@]1(Cc2ccc(F)cc2)[C@H]2c3cc(C(=O)N4CCCC4)n(Cc4ccc(C(F)(F)F)nc4)c3C[C@H]2CN1C(=O)c1ccccc1 | 1 | -34 | 3 | 29* | 11 | 39* | 22*
O=[N+]([O-])c1c(Nc2ccc(O)cc2)cc(Cl)c2nonc12 | -31 | 4 | -30 | 83* | 19 | 94* | 102*
COc1cc(C(=O)OCC(=O)NCc2ccco2)cc(OC)c1OC | -1 | -7 | 4 | 7 | 21 | x | x
O=C(OC(C(=O)NCc1ccc(F)cc1)c1ccccc1)c1ccco1 (configuration not stated) | 5 | -3 | -5 | -11 | -9 | x | x
Nc1nc2n(n1)C(c1cccc(Br)c1)CC(c1ccc(F)cc1)N2 (configuration not stated) | -14 | -18 | -8 | 35* | -4 | 18 | 4
Cc1ccc(-c2nn(-c3ccccc3)cc2CNCc2ccccc2)cc1 | -10 | 22 | -46 | 23* | -4 | 41* | 53*
CN(c1ccc(C(=O)N2CCN(Cc3ccccc3)CC2)cc1)S(=O)(=O)c1ccc(Cl)cc1 | -2 | -37 | -24 | 32* | -2 | 20 | 33*
CC1(c2ccc(OC(F)F)cc2)NC(=O)N(CC(=O)Nc2ccccc2)C1=O (configuration not stated) | -8 | -12 | 0 | 89* | -4 | 85* | 84*
CC(C)(C)OC(=O)N1CCC(c2c(C(=O)NCC3CCN(C4CCCC4)C3)cnn2-c2ccccc2Cl)CC1 (configuration not stated) | -1 | 10 | -30 | 44* | -4 | 49* | 23*
COC(=O)c1cn[nH]c1NC(=S)Nc1ccc(Cl)c(Cl)c1 | -2 | 0 | 0 | 5 | -2 | x | x
CCOC(=O)C1CCN(C(=O)Nc2ccc3c(c2)nc(C)n3C)CC1 | -9 | 0 | -6 | -4 | 6 | x | x
CCOc1ccc(-c2ccc(/C=C3/C(=N)N4C=CSC4=NC3=O)o2)c([N+](=O)[O-])c1 | -8 | -14 | 10 | -10 | 6 | x | x
CN1CCC(NCCC(c2ccc(F)cc2)c2ccc(Cl)cc2)CC1 (configuration not stated) | 8 | 42* | -52 | 47* | x | 43* | 41*
COc1ccc(CC(=O)N/N=C(\C)c2cccs2)cc1 | 1 | -23 | 13 | 31* | -1 | -6 | 4
CCN1CCN(C(=O)c2ccc3c(c2)N(Cc2ccc(C)cc2)CCS3)CC1 | 0 | 7 | -47 | x | 0 | x | 12
CCSc1nc(-c2ccc(OC)cc2)cc(-c2ccccc2)c1C#N | 8 | 1 | -4 | -12 | 16 | x | x
COc1ccc(OC)c(-c2nn(-c3ccccc3)cc2C(=O)NCC(c2cccs2)N2CCOCC2)c1 (configuration not stated) | x | x | x | x | 6 | x | x
O=C(Nc1ccc(Cl)c(Cl)c1)Nc1ccon1 | 6 | 2 | 8 | 35* | -2 | 35* | 65*
C#CCOCCOCCOCCNc1nc(N2CCN(C(=O)[C@H](CCC(=O)O)n3cc(C(N)Cc4ccc(O)cc4)nn3)CC2)nc(N2CCN(C(=O)[C@H](Cc3cc4ccccc4[nH]3)n3cc(C(N)CC(C)C)nn3)CC2)n1 (some centres not stated) | -6 | 25 | -63 | -11 | 7 | x | x
COC(=O)C1=C(C)N=C2SCCC(=O)N2C1c1ccc(OC(=O)c2ccco2)cc1 (configuration not stated) | 11 | -23 | 2 | 9 | x | x | x
SMILES | p-CIP stab down | DNA FID counter | NS3 helicase inh | GPR7 antagonist | core dimer inh | GPR7 antag cf | MCHR1 antagonist
N#Cc1ccc(S(=O)(=O)N2CCCN(c3ccc(C(F)(F)F)cn3)CC2)cc1 | -6 | -20 | -14 | 24* | 0 | 19 | 8
CN(C)CC(C)(C)CN=Cc1c(O)[nH]c2ccccc12 | -15 | 0 | -3 | -9 | -8 | x | x
CCOC(=O)c1[nH]c(CN2CCN(c3ccc(OC)cc3)CC2)c(C(=O)OCC)c1C | -11 | 2 | -30 | 25* | -3 | 23 | 39*
CC(=O)Nc1ccc(S(=O)(=O)NCCC(=O)OC(C)C(=O)c2ccc(C)cc2)cc1 (configuration not stated) | -6 | -17 | -5 | 27* | 5 | 20 | 45*
CC(C)(C)C(=O)Nc1ccc(Sc2ccc([N+](=O)[O-])cc2)cc1 | -15 | -1 | -6 | 25* | -2 | 23 | 69*
Cc1ccc(N2CC(C(=O)Nc3cccnc3)CC2=O)cc1C (configuration not stated) | -8 | -12 | -4 | -5 | 1 | x | x
CCOc1ccc(S(=O)(=O)Nc2cccc(C(=O)N(C)CC(=O)Nc3cccc(OC)c3)c2)cc1 | x | x | x | x | 5 | x | x
CC(NC(=O)Cc1cccc(C(F)(F)F)c1)c1ccc(F)cc1 (configuration not stated) | 0 | -10 | 2 | 27* | 0 | 7 | 15
Cn1c(Cc2ccccc2)nnc1SCC(=O)NC1CCCC1 | -4 | -11 | 17 | 39* | -7 | -10 | -4
COC(=O)c1ccc(N2NC(=O)/C(=C/c3cc(OC)c(OC)c(OC)c3)C2=O)cc1 | 14 | 11 | -9 | -20 | 9 | x | x
CC1(C)CC(=O)C=C(c2cccs2)C1 | x | x | x | x | 4 | x | x
CCSc1nsc(NC(=O)Nc2ccc(F)cc2F)n1 | -13 | -2 | 6 | 54* | 7 | 52* | 55*
O=C(COC(=O)C1C2CC3OC(=O)C1C3C2)Nc1ccc(Br)cc1 (configuration not stated) | -20 | -7 | 12 | -4 | -8 | x | x
O=C(Nc1nc2c(F)cc(F)cc2s1)C1CC1 | -4 | -9 | 0 | 23* | 24 | 20 | 34*
COc1cccc(-c2nc(N)nc(SC)c2C#N)c1 | -7 | -4 | -1 | -8 | -2 | x | x
CCCCCCCCCn1c2c(c(=N)c3c1CCC3)CCC2 | -14 | 9 | -45 | 78* | 12 | 78* | 73*
Cc1cc(NCCCn2ccnc2)n2nc(C)c(-c3ccccc3)c2n1 | 10 | 16 | -2 | -8 | -3 | x | x
CCC1Oc2ccc(C)cc2N(CC(=O)NCc2cccc(OC)c2)C1=O (configuration not stated) | -13 | -21 | 10 | 24* | -3 | 14 | 23*
NNC(=O)Cn1c(-c2nonc2N)nc2ccccc21 | 2 | -6 | -2 | -7 | -3 | x | x
